Experimental data as given in ChEMBL document CHEMBL1154242, “ent-Kaurane and cembrane diterpenoids from Isodon sculponeatus and their cytotoxicity” (J Nat Prod, 2009).

How the values were obtained:
Type in all cases: functional, cell-based
HepG2 = assay: Cytotoxicity against human HepG2 cells after 48 hrs; details: HepG2, 48 h
Procedure, shortened: (§1)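 Cells from the Shanghai Cell Bank were kept in RPMI1640 with 15% hormone-free heat-inactivated FBS, 2 mM glutamine, 100 U/mL penicillin G and 100 µg/mL streptomycin. Seeding was 5 × 10^4 cells/mL for K562 and 4 × 10^4 cells/mL for A549 and HepG2. Cells were exposed to compound for 48 h, and viability was read by CCK-8 at 450 and 650 nm. IC50 values come from triplicate experiments.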

K562 = assay: Cytotoxicity against human K562 cells after 48 hrs; details: K562, 48 h; procedure, shortened: as §1
A549 = assay: Cytotoxicity against human A549 cells after 48 hrs; details: A549, 48 h; procedure, shortened: as §1

SMILES | IC50 (HepG2) [µM] | IC50 (K562) [µM] | IC50 (A549) [µM]
C=C1C(=O)O[C@H]2/C=C(\C)C[C@@H]3C=C(CC/C=C(\C)CC[C@H]12)C(=O)O3 | 1.4 | 1.25 | 1.96
C=C1C(=O)O[C@H]2/C=C(\C)C[C@@H]3C=C(CC[C@@H](OO)C(=C)CC[C@H]12)C(=O)O3 | 3.11 | 4.3 | 4.18
C=C1C(=O)O[C@H]2/C=C(\C)C[C@@H]3C=C(C/C=C/[C@@](C)(OO)CC[C@H]12)C(=O)O3 | 0.9 | 1.2 | 1.55
C=C1[C@@H]2C[C@@H](O)[C@@H]3[C@](C2)(C(=O)O[C@H]2C[C@H](O)C(C)(C)[C@H]4[C@H](O)OC(=O)[C@@]243)[C@@H]1O [EMEMOGIN] | > 10 | > 10 | > 10
C=C1C(=O)[C@]23C[C@H]1CC[C@H]2[C@@]12CO[C@@H](O)[C@@H]1C(C)(C)[C@@H](O)C[C@@H]2OC3=O [ENEMIN] | 2.02 | 1.62 | > 10
C=C1[C@@H](O)[C@]23[C@H](O)[C@H]1CC[C@H]2[C@@]12CO[C@@]3(O)[C@@H](O)[C@@H]1C(C)(C)CC[C@@H]2O [ENMENOL] | > 10 | > 10 | > 10
C=C1C(=O)[C@]23C[C@H]1C[C@H](O)[C@H]2[C@@]12CO[C@@H](O)[C@@H]1C(C)(C)CC[C@@H]2OC3=O [EPINODOSIN] | 1.62 | 0.56 | 2.1
CC1(C)CC[C@@H]2OC(=O)[C@@]34C[C@@H](C[C@H](O)[C@H]3[C@]23CO[C@@H](O)[C@H]13)[C@@H](CO)C4=O [MAOYECRYSTAL D] | > 10 | > 10 | > 10
C=C1[C@@H]2C[C@@H](O)[C@H]3[C@@]45CO[C@@](O)([C@@H](O)[C@@H]4C(C)(C)CC[C@@H]5O)[C@]3(C2)[C@@H]1O [NERVOSANIN B] | > 10 | > 10 | > 10
C=C1C(=O)[C@]23C[C@H]1C[C@@H](O)[C@H]2[C@@]12CO[C@@H](O)[C@@H]1C(C)(C)CC[C@@H]2OC3=O [NODOSIN] | 1.92 | 0.54 | > 10
C=C1C(=O)[C@]23C[C@H]1C[C@@H](O)[C@H]2[C@]12CO[C@@H]4OC[C@](C)(CC[C@@H]1OC3=O)[C@@H]42 [SCULPONEATIN A] | 1.77 | 1.62 | 1.9
C=C1[C@@H]2C[C@@H](O)[C@@H]3[C@](C2)(C(=O)O[C@H]2CC[C@@]4(C)CO[C@H]5OC[C@]23[C@H]54)[C@@H]1O [SCULPONEATIN B] | > 10 | > 10 | > 10
C=C1C(=O)[C@]23C[C@H]1C[C@@H](O)[C@H]2[C@@]1(COC3=O)[C@@H]2[C@H]3OC[C@]2(C)CC[C@H]1O3 [SCULPONEATIN C] | 0.68 | 0.78 | 2.73
C=C1[C@@H]2C[C@H](O)[C@@H]3[C@](C2)(C(=O)OC2O[C@H](O)[C@@H]4[C@@](C)(CO)CC[C@H](O)[C@]243)[C@@H]1O (some centres undefined) [SCULPONEATIN D] | > 10 | > 10 | > 10
C[C@]12CC[C@@H]3OC(=O)[C@@]45C[C@@H](C[C@@H](O)[C@H]4[C@]34CO[C@H](OC1)[C@H]24)[C@@]1(CCC2=C(O1)[C@]13C[C@H]2C[C@@H](O)[C@H]1[C@]12CO[C@@H]4OC[C@](C)(CC[C@@H]1OC3=O)[C@@H]42)C5=O [SCULPONIN D] | 1.12 | 1.5 | 1
CC1(C)[C@H]2[C@H](O)OC[C@@]23[C@H](C[C@@H]1O)OC(=O)[C@@]12C[C@@H](C[C@@H](O)[C@H]13)[C@@]1(CCC3=C(O1)[C@]14C[C@H]3C[C@@H](O)[C@H]1[C@]13CO[C@@H]5OC[C@](C)(CC[C@@H]1OC4=O)[C@@H]53)C2=O [SCULPONIN E] | 1.62 | 2 | 1.85
C=C1[C@@H]2C[C@H](O)[C@@H]3[C@](C2)(C(=O)O[C@H]2C[C@H](O)C(C)(C)[C@H]4[C@H](O)OC[C@@]243)[C@@H]1OC(C)=O [SCULPONIN F] | > 10 | > 10 | > 10
C=C1C(=O)[C@]23C[C@H]1C[C@@H](O)[C@H]2[C@]12CO[C@H]4O[C@@H](O)[C@](C)(CC[C@@H]1OC3=O)[C@@H]42 [SCULPONIN G] | > 10 | > 10 | > 10
C=C1C(=O)[C@]23C[C@H]1C[C@@H](O)[C@H]2[C@]12CO[C@@H]4O[C@H](O)[C@](C)(CC[C@@H]1OC3=O)[C@@H]42 [SCULPONIN H] | > 10 | > 10 | > 10
C=C1[C@@H]2C[C@@H](O)[C@@H]3[C@](C2)(C(=O)O[C@H]2CC[C@@]4(C)[C@H](O)O[C@H]5OC[C@]23[C@H]54)[C@@H]1O [SCULPONIN I] | > 10 | > 10 | > 10
C=C1[C@@H]2C[C@@H](O)[C@@H]3[C@](C2)(C(=O)O[C@H]2CC[C@]4(C)[C@H]5[C@H](OC[C@@]253)O[C@@H]4O)[C@@H]1O [SCULPONIN J] | > 10 | > 10 | > 10
C=C1C(O)[C@]23C[C@H]1C[C@H](O)[C@H]2[C@]12CCC[C@@](C)(CO)[C@H]1[C@H](O)[C@]3(O)OC2 (some centres undefined) [SCULPONIN K] | > 10 | > 10 | > 10
C=C1[C@@H]2CC(=O)[C@H]3[C@]45C=CC[C@@](C)(CO)[C@H]4[C@H](O)[C@](O)(OC5)[C@]3(C2)[C@@H]1O [SCULPONIN L] | > 10 | > 10 | > 10
